The target of experiment [1] is Hepatocyte growth factor receptor (Homo sapiens, UniProt P08581). As to the kind of experiment: Inhibition of c-MET assessed as incorporation of p33 using [gammaP33]-ATP by microplate scintillation counting. The method, boiled down:
(§1)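 Compound added in 10% DMSO. Incubated 80 min at 30 °C, stopped with 2% phosphoric acid, washed with 0.9% NaCl, 33P incorporation counted by scintillation. Activity normalised to no-enzyme and no-inhibitor controls; plates repeated if Z′ < 0.4.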

Experiment [2] has as its target Insulin-like growth factor 1 receptor (Homo sapiens, UniProt P08069). As to the kind of experiment: Inhibition of IGF-1R assessed as incorporation of p33 using [gammaP33]-ATP by microplate scintillation counting. The method, boiled down:
as §1

In experiment [3] the target is Proto-oncogene tyrosine-protein kinase Src (Homo sapiens, UniProt P12931). As to the kind of experiment: Inhibition of SRC assessed as incorporation of p33 using [gammaP33]-ATP by microplate scintillation counting. An outline of the steps: as §1
Experiment [4] has as its system A549. As to the kind of experiment: Antiproliferative activity against human A549 cells at 10 uM after 48 hrs by sulforhodamine B assay relative to control. It counts as functional. To be noted: A549, 48 h. The method, boiled down: (§2)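 NCI cell-line screen: cells plated at 5000–40,000/well in medium with 5% foetal bovine serum and 2 mM L-glutamine, preincubated 24 h at 37 °C, 5% CO2. Time-zero plates fixed with TCA at drug addition. Compound from DMSO stock added; 48 h exposure. Cells fixed in situ with cold TCA, stained with 0.4% sulforhodamine B in 1% acetic acid, absorbance 515 nm; growth expressed relative to untreated controls (100%).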

In experiment [5] the test system is NCI-H522. As to the kind of experiment: Antiproliferative activity against human NCI-H522 at 10 uM after 48 hrs by sulforhodamine B assay relative to control. It counts as functional. To be noted: NCI-H522, 48 h. An outline of the steps: as §2
(In general: The SRB assay estimates cell density from bound dye.)

Experiment [6] relates to OVCAR-8. As to the kind of experiment: Antiproliferative activity against human OVCAR8 at 10 uM after 48 hrs by sulforhodamine B assay relative to control. It counts as functional. To be noted: OVCAR-8, 48 h. An outline of the steps: as §2

Molecules are shown by their SMILES.

Insulin-like growth factor 1 receptor, sequence (P08069 31-736 limits assumed): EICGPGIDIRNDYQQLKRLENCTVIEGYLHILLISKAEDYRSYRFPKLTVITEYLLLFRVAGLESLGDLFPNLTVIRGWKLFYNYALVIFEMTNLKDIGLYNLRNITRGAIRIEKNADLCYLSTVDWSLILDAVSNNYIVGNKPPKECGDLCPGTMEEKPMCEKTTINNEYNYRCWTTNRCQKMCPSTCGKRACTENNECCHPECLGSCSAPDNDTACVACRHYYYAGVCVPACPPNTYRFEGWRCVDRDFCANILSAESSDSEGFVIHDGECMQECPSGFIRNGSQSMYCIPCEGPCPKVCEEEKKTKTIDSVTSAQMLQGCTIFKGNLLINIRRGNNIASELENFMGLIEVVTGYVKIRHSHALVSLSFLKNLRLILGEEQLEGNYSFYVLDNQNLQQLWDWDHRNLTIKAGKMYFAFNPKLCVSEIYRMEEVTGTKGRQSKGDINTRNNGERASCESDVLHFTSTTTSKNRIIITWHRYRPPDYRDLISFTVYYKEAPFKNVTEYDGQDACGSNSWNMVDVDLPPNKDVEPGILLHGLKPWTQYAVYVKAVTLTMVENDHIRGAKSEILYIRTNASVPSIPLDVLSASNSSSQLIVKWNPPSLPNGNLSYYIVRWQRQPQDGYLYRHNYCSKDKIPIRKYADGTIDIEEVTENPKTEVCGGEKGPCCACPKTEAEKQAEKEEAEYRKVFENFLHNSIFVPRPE
Insulin-like growth factor 1 receptor, sequence (P08069 741-1367 limits assumed): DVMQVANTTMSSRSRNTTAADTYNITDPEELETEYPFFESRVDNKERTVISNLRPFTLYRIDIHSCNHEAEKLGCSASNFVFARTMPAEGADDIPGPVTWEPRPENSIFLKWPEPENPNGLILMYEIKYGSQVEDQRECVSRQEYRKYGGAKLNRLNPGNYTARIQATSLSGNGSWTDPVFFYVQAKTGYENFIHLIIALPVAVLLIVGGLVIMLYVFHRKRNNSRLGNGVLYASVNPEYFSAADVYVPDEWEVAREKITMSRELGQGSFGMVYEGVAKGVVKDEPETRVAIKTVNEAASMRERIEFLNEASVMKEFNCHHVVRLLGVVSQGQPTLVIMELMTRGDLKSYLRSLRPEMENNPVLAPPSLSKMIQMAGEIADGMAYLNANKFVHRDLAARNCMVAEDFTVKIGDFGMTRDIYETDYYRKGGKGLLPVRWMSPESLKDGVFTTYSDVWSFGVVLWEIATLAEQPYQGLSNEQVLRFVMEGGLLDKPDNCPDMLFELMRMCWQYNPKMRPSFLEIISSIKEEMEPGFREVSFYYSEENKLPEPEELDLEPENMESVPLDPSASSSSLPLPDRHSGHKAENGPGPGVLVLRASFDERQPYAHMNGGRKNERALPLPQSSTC
Hepatocyte growth factor receptor, sequence (P08581 whole entry): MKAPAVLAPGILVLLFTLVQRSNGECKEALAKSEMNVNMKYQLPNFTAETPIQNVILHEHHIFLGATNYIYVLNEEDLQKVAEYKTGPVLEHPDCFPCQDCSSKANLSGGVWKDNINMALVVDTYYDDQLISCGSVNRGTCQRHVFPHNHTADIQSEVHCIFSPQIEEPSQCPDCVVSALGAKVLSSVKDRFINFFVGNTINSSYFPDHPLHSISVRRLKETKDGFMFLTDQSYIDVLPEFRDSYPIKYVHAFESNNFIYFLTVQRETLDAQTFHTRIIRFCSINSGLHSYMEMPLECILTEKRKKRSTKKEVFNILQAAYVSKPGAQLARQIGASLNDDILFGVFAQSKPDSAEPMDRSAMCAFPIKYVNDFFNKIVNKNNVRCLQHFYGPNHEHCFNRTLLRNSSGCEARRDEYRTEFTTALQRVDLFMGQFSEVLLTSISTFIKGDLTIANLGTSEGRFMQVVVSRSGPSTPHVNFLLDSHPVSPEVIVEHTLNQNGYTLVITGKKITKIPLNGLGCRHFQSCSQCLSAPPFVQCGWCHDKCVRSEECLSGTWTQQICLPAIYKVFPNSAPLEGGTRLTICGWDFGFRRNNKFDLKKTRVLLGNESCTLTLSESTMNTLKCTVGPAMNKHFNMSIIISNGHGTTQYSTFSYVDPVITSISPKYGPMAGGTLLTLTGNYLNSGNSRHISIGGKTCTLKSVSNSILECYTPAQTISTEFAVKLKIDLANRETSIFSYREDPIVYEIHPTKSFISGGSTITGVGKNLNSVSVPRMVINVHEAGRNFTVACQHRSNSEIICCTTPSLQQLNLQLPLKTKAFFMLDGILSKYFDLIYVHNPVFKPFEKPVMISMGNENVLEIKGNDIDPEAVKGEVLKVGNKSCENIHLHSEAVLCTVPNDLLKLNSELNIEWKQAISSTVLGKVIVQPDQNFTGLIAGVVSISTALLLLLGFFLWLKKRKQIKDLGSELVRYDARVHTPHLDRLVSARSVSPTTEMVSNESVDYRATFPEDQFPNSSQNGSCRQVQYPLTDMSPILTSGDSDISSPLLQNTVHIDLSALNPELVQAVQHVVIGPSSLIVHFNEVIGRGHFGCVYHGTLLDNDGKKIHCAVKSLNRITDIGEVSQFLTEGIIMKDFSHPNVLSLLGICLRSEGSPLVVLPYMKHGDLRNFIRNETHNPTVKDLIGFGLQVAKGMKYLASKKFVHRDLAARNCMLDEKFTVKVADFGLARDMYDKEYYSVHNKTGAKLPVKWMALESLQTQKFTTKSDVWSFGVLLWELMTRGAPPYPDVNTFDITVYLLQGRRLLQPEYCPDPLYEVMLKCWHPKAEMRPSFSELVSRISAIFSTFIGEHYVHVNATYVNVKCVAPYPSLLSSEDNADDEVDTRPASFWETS
Proto-oncogene tyrosine-protein kinase Src, sequence (P12931 2-536 limits assumed): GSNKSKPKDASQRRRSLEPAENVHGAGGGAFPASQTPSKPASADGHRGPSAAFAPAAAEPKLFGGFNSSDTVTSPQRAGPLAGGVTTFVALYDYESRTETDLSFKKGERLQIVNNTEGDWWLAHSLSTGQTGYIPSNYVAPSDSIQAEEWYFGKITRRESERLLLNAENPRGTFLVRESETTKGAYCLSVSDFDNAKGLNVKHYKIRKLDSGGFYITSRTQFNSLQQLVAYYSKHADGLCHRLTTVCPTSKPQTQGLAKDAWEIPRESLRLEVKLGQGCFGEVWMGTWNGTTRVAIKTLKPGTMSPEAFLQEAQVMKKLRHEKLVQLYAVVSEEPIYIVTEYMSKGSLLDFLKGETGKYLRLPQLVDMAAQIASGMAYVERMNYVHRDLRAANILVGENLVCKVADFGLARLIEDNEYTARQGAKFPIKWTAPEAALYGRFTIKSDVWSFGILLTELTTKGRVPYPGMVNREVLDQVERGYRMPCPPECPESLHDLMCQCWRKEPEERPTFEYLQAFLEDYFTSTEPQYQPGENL

Broadly, the IC50 is the concentration that gives 50% inhibition. Take `O=C(NNC(=O)c1ccc(-c2ccccc2OCc2ccc(F)cc2)cc1)C(=O)c1c[nH]c2ccccc12`: the IC50 in experiment [1] turned out to be 13 µM; in experiment [2], 4.9 µM; in experiment [3], 1.9 µM.

Consider `O=C(NNc1ccc(I)cc1)C(=O)c1c[nH]c2ccccc12`, for which the IC50 in experiment [1] and in experiment [2] was over 100 µM each time.

On to `COCCc1ccc(OCc2cccc(-c3ccc(C(=O)NNC(=O)C(=O)c4c[nH]c5ccccc45)cc3)c2)cc1`, for which the IC50 was 8.8 µM in experiment [1], 0.68 µM in experiment [2] and 0.38 µM in experiment [3].

As for `O=C(NNC(=O)c1ccc(-c2ccccc2COc2cccc(C(F)(F)F)c2)cc1)C(=O)c1c[nH]c2ccccc12`, the 50% inhibitory concentration (IC50) came to 5.2 µM in experiment [1], 0.81 µM in experiment [2] and 0.62 µM in experiment [3].

On to `Cc1cc(C(C)(C)C)ccc1OCc1cccc(-c2ccc(C(=O)NNC(=O)C(=O)c3c[nH]c4ccccc34)cc2)c1`, for which the IC50 was determined as 4.1 µM in experiment [1], 0.67 µM in experiment [2] and 0.52 µM in experiment [3]. Besides, the results for the growth, % of control at 10 µM in experiment [4], in experiment [5] and in experiment [6] were 7.38%, -7.7% and -9.59%, respectively.

Regarding `CC(C)(C)c1ccc(C(=O)NNC(=O)C(=O)c2c[nH]c3ccccc23)cc1`, the values for the concentration for half-maximal inhibition (IC50) in experiment [1], in experiment [2] and in experiment [3] were 36 µM, 4.4 µM and 5.9 µM, respectively.

As for `CS(=O)(=O)NCc1cccc(-c2ccc(C(=O)NNC(=O)C(=O)c3c[nH]c4ccccc34)cc2)c1`, the IC50 worked out at 27 µM in experiment [1], 3.3 µM in experiment [2] and 2.8 µM in experiment [3].

Consider `O=C(NNC(=O)c1ccccc1)C(=O)c1c[nH]c2ccccc12`, for which the IC50 in experiment [1] and in experiment [2] was over 100 µM in each case.

Consider `O=C(NNC(=O)c1ccc(Cl)cc1)C(=O)c1c[nH]c2ccccc12`, for which the figures for the IC50 in experiment [1] and in experiment [2] were 48 µM and 16 µM, respectively.

On to `O=C(NNc1ccc(Br)cc1)C(=O)c1c[nH]c2ccccc12`, for which the IC50 in experiment [1] and in experiment [2] was over 100 µM throughout.

As for `O=C(NNc1ccccc1)C(=O)c1c[nH]c2ccccc12`, the IC50 in experiment [1] and in experiment [2] was over 100 µM in each case.

Regarding `O=C(NCc1cccc(Cl)c1)C(=O)c1c[nH]c2ccccc12`, the IC50 in experiment [1] and in experiment [2] was over 100 µM in each case.

Take `O=C(NNC(=O)c1ccc(-c2cccc(COc3cccc(C(F)(F)F)c3)c2)cc1)C(=O)c1c[nH]c2ccccc12`: the IC50 was 7.6 µM in experiment [1], 0.99 µM in experiment [2] and 0.72 µM in experiment [3].

On to `O=C(NNC(=O)c1ccc(C(F)(F)F)cc1)C(=O)c1c[nH]c2ccccc12`, for which the IC50 stood at 49 µM in experiment [1], 4.1 µM in experiment [2] and 1.3 µM in experiment [3].

Take `O=C(NNc1ccc(Cl)cc1)C(=O)c1c[nH]c2ccccc12`: the IC50 in experiment [1] and in experiment [2] was over 100 µM throughout.

For the molecule `Cc1nc(-c2ccc(C(=O)NNC(=O)C(=O)c3c[nH]c4ccccc34)cc2)no1`, the IC50 in experiment [1] was found to be 95 µM; in experiment [2], 12 µM; in experiment [3], 22 µM.

In the case of `O=C(NCc1ccc(Cl)cc1)C(=O)c1c[nH]c2ccccc12`, the IC50 in experiment [1] and in experiment [2] was over 100 µM in each case.

For `Cc1ccc(CNC(=O)C(=O)c2c[nH]c3ccccc23)cc1`, the IC50 in experiment [1] was over 100 µM; in experiment [2] it was 63 µM.

Take `O=C(NNC(=O)c1ccccc1F)C(=O)c1c[nH]c2ccccc12`: the IC50 in experiment [1] was found to be 91 µM; in experiment [2], 91 µM; in experiment [3], 96 µM.

Take `COc1ccc(C(=O)NNC(=O)C(=O)c2c[nH]c3ccccc23)cc1`: the IC50 amounted to 96 µM in experiment [1] and 54 µM in experiment [2].

As to `Cc1cncc(Oc2ccc(C(=O)NNC(=O)C(=O)c3c[nH]c4ccccc34)cc2)n1`, the IC50 in experiment [1] was over 100 µM; in experiment [2] it was 31 µM; in experiment [3], 40 µM.

Consider `O=C(NCc1ccccc1)C(=O)c1c[nH]c2ccccc12`, for which the IC50 in experiment [1] and in experiment [2] was over 100 µM in each case.

For the molecule `Cc1ccc(C(=O)NNC(=O)C(=O)c2c[nH]c3ccccc23)cc1`, the figures for the IC50 in experiment [1] and in experiment [2] were 95 µM and 82 µM, respectively.

Turning to `Cc1ccc(CCNC(=O)C(=O)c2c[nH]c3ccccc23)cc1`, the IC50 was over 100 µM in experiment [1] and 52 µM in experiment [2].

Take `O=C(NCCc1cccc(Cl)c1)C(=O)c1c[nH]c2ccccc12`: the IC50 in experiment [1] and in experiment [2] was over 100 µM in each case.

As for `Cc1ccc(C)n1-c1ccc(C(=O)NNC(=O)C(=O)c2c[nH]c3ccccc23)cc1`, the results for the concentration for half-maximal inhibition (IC50) in experiment [1], in experiment [2] and in experiment [3] were 16 µM, 4.9 µM and 3.6 µM, respectively.

Turning to `O=C(NNC(=O)c1ccc([N+](=O)[O-])cc1)C(=O)c1c[nH]c2ccccc12`, the IC50 in experiment [1] is 69 µM; in experiment [2] it was over 100 µM.

With `O=C(NNC(=O)c1ccc(I)cc1)C(=O)c1c[nH]c2ccccc12`, the IC50 was 14 µM in experiment [1], 4 µM in experiment [2] and 4.5 µM in experiment [3].

In the case of `COc1ccc(CCNC(=O)C(=O)c2c[nH]c3ccccc23)cc1OC`, the IC50 in experiment [1] and in experiment [2] was over 100 µM each time.

In the case of `O=C(NCCc1ccc(Cl)cc1)C(=O)c1c[nH]c2ccccc12`, the IC50 in experiment [1] and in experiment [2] was over 100 µM each time.

Source of the values: ChEMBL document CHEMBL1795330, “Dual IGF-1R/SRC inhibitors based on a N'-aroyl-2-(1H-indol-3-yl)-2-oxoacetohydrazide structure” (Eur J Med Chem, 2011).
